Measured values reported in ChEMBL document CHEMBL5661979, “Pharmacological inhibition of BMK1 suppresses tumor growth through promyelocytic leukemia protein” (Cancer Cell, 2010).
Calls of active or inactive are those of the source. No cut-off for these calls is given here.

Key:
[1] = biological target: Ephrin type-B receptor 4 (Homo sapiens) (UniProt P54760); test: Inhibition of EphB4 in human HeLa cells lysate at 2 uM pre incubated for 15 mins followed by ATP acyl phosphate probe addition and measured after 10 mins by LC-MS/MS analysis relative to control; format: subcellular; conditions: time 25.0 min
[2] = biological target: T1, MAP/microtubule affinity-regulating kinase 3 (Homo sapiens, UniProt P27448); test: Inhibition of MARK3 in human HeLa cells lysate at 2 uM pre incubated for 15 mins followed by ADP acyl phosphate probe addition and measured after 10 mins by LC-MS/MS analysis relative to control; format: subcellular; conditions: time 25.0 min
[3] = Toxicity in C57Bl/6 mouse assessed as effect on glucose level at 50 mg/kg, ip for 14 days (reference value: 181 mg/dl); format: organism-based; conditions: in vivo, 336 h, time 14 day
[4] = biological target: T2, Mitogen-activated protein kinase kinase kinase kinase 2 (Homo sapiens) (UniProt Q12851); test: Inhibition of GCK in human HeLa cells lysate at 50 uM pre incubated for 15 mins followed by ADP acyl phosphate probe addition and measured after 10 mins by LC-MS/MS analysis relative to control; format: subcellular; conditions: time 25.0 min
T2 sequence (whole entry): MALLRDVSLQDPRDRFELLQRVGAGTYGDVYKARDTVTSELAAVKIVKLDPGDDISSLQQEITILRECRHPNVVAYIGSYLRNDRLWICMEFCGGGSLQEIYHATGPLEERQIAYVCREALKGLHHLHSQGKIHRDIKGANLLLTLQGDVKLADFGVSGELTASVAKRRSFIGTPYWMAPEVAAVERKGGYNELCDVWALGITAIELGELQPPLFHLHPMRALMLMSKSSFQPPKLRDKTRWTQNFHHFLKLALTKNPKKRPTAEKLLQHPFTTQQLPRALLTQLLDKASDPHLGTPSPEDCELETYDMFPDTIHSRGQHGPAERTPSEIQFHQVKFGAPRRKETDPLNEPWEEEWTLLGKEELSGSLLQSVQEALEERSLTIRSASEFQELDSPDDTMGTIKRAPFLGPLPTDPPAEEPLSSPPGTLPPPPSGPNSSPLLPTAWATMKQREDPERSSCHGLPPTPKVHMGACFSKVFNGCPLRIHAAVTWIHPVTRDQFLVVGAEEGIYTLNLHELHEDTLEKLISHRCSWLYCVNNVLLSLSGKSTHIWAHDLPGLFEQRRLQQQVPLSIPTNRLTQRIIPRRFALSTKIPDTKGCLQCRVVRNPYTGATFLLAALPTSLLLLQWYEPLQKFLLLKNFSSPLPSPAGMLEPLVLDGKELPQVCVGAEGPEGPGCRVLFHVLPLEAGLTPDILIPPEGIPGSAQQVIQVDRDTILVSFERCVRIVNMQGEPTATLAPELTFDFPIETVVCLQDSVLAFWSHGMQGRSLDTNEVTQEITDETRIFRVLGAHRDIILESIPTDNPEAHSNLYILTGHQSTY

[5] = tested on: HeLa; test: Antiproliferative activity against human HeLa cells over expressing BMK1 assessed as reduction in cell viability at 5 uM after 48 hrs by MTT assay; format: functional, cell-based
How it was run: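 HeLa cells were infected with empty adenovirus or adenovirus encoding dominant-negative BMK1(AEF). After 24 hr they were treated with or without 5 μM drug for 48 hr and read by MTT. % growth inhibition = (1 − MTT of group / MTT of Ad-EV-only cells) × 100. n = 3.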

[6] = biological target: T1, MAP/microtubule affinity-regulating kinase 3; test: Inhibition of MARK3 in human HeLa cells lysate at 50 uM pre incubated for 15 mins followed by ATP acyl phosphate probe addition and measured after 10 mins by LC-MS/MS analysis relative to control; format: subcellular; conditions: time 25.0 min
[7] = biological target: 5'-AMP-activated protein kinase catalytic subunit alpha-2 (Homo sapiens, UniProt P54646); test: Inhibition of AMPKalpha2 in human HeLa cells lysate pre incubated for 15 mins followed by ADP acyl phosphate probe addition and measured after 10 mins by LC-MS/MS analysis; format: subcellular
How it was run: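 HeLa cell lysates (5 mg/mL total protein) were preincubated with inhibitor at 0, 0.8, 2, 10 or 50 μM for 15 min. ATP or ADP acylphosphate probe was then added (5 μM final) for 10 min, and reactions were stopped with urea. Up to four fragment ions per kinase probe-peptide were quantified by targeted MS. % inhibition was taken relative to untreated lysate. Run in duplicate.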

[8] = biological target: Dual specificity protein kinase CLK3 (Homo sapiens, UniProt P49761); test: Inhibition of CLK3 in human HeLa cells lysate pre incubated for 15 mins followed by ADP acyl phosphate probe addition and measured after 10 mins by LC-MS/MS analysis; format: subcellular
[9] = biological target: Serine/threonine-protein kinase Nek4 (Homo sapiens, UniProt P51957); test: Inhibition of NEK4 in human HeLa cells lysate pre incubated for 15 mins followed by ATP acyl phosphate probe addition and measured after 10 mins by LC-MS/MS analysis; format: subcellular
[10] = biological target: Serine/threonine-protein kinase Aurora (Homo sapiens, UniProt Q96GD4+Q9UQB9+O14965); test: Inhibition of AurA/AurB/AurC in human HeLa cells lysate at 2 uM pre incubated for 15 mins followed by ATP acyl phosphate probe addition and measured after 10 mins by LC-MS/MS analysis relative to control; format: subcellular; conditions: time 25.0 min
How it was run: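 KiNativ-type profiling in HeLa lysate (5 mg/mL total protein). Lysate preincubated 15 min with inhibitor at 50, 10, 2, 0.8 or 0 μM, then ATP or ADP acylphosphate probe added (5 μM final) for 10 min. Reaction stopped with urea and analysed by targeted MS, using up to four fragment ions per kinase peptide-probe conjugate. % inhibition calculated against untreated lysate. Duplicate reactions.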

[11] = biological target: T3, EKC/KEOPS complex subunit TP53RK (Homo sapiens) (UniProt Q96S44); test: Inhibition of PRPK in human HeLa cells lysate at 2 uM pre incubated for 15 mins followed by ATP acyl phosphate probe addition and measured after 10 mins by LC-MS/MS analysis relative to control; format: subcellular; conditions: time 25.0 min
T3 sequence (whole entry): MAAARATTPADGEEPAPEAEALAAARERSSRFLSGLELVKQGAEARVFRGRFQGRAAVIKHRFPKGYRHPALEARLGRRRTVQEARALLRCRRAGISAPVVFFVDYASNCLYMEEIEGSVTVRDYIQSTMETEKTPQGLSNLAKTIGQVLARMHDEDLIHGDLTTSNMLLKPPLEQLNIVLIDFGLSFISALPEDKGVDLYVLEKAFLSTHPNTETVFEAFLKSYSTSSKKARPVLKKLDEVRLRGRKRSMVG

[12] = tested on: Lewis lung carcinoma; test: In vivo inhibition of […] in mouse LL2 cells allografted in C57Bl/6 mouse assessed as decrease in Grb2 phosphorylation level for 2 weeks by Western blot analysis; format: functional, organism-based
[13] = biological target: Tyrosine-protein kinase CSK (Homo sapiens, UniProt P41240); test: Inhibition of CSK in human HeLa cells lysate at 10 uM pre incubated for 15 mins followed by ATP acyl phosphate probe addition and measured after 10 mins by LC-MS/MS analysis relative to control; format: subcellular; conditions: time 25.0 min
[14] = biological target: c-Jun N-terminal kinase, JNK (Homo sapiens, UniProt P45983+P53779+P45984); test: Inhibition of JNK1/JNK2/JNK3 in human HeLa cells lysate at 50 uM pre incubated for 15 mins followed by ATP acyl phosphate probe addition and measured after 10 mins by LC-MS/MS analysis relative to control; format: subcellular; conditions: time 25.0 min

T1 sequence (P27448 whole entry, looked up): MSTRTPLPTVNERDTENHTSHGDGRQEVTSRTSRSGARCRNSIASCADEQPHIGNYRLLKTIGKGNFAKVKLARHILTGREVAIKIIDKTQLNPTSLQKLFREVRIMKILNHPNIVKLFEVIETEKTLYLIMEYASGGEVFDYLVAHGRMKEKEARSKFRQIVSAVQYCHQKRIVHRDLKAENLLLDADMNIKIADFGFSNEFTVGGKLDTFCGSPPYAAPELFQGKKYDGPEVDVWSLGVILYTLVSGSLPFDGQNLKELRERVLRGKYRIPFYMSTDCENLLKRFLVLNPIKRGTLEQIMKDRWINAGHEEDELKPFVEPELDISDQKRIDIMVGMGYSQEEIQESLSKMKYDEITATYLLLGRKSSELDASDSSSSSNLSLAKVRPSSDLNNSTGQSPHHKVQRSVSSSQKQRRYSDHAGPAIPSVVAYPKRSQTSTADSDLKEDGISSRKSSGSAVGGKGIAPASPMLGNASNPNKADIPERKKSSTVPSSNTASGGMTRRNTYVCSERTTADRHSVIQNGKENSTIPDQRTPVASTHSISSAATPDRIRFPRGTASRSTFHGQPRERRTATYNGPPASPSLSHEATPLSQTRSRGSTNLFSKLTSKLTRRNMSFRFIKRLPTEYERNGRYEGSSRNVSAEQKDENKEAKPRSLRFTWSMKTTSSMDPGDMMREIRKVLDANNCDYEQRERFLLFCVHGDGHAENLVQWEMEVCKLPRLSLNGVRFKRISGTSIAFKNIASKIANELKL
Serine/threonine-protein kinase Nek4, sequence (P51957 whole entry): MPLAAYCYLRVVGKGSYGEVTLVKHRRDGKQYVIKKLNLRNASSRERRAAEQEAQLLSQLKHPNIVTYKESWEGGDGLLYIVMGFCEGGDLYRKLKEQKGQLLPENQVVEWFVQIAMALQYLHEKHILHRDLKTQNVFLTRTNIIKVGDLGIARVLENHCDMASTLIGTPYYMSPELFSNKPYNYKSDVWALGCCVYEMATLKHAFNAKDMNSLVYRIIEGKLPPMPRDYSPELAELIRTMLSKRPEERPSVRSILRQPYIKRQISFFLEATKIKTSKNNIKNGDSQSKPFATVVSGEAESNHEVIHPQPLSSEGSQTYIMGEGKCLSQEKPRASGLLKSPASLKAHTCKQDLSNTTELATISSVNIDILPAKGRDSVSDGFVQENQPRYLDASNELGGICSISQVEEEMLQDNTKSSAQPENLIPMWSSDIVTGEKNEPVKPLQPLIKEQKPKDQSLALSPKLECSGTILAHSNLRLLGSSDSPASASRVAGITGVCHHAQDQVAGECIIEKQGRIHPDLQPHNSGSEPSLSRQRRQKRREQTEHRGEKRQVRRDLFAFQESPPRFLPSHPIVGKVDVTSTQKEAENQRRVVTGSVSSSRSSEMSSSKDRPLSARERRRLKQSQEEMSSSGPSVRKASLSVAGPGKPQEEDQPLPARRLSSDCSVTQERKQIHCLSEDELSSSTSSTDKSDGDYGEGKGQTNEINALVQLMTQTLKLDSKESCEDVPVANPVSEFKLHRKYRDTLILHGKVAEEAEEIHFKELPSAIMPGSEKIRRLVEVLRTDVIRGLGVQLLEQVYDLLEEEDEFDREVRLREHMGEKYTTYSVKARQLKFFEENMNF
5'-AMP-activated protein kinase catalytic subunit alpha-2, sequence (P54646 whole entry, the tested form may be a part): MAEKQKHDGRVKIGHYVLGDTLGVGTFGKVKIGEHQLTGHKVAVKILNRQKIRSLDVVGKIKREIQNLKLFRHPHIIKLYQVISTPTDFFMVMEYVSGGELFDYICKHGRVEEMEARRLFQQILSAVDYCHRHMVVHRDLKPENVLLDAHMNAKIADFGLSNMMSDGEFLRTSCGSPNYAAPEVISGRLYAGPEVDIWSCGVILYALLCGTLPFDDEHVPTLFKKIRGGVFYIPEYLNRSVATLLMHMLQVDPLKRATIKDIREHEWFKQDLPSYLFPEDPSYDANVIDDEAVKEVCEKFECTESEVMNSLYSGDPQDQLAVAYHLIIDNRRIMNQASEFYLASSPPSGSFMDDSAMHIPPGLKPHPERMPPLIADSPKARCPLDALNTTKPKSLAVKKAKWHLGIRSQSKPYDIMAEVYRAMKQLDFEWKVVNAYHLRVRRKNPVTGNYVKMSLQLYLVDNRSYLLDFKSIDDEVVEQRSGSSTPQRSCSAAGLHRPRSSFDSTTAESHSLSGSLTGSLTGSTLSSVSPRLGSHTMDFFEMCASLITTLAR
Dual specificity protein kinase CLK3, sequence (P49761 whole entry): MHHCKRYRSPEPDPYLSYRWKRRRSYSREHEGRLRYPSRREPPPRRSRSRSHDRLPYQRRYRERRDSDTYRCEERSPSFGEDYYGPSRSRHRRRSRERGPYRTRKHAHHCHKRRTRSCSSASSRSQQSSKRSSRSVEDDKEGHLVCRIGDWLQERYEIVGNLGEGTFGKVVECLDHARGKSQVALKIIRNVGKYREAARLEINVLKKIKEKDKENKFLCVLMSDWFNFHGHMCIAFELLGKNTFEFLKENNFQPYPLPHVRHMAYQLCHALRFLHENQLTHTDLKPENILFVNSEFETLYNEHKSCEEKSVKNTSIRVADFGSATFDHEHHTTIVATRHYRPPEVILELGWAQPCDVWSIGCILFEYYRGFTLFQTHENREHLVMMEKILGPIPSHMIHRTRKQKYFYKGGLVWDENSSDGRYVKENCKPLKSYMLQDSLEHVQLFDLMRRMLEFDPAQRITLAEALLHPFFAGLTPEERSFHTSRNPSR
Serine/threonine-protein kinase Aurora, sequence (O14965 whole entry, looked up, the tested form may be a part): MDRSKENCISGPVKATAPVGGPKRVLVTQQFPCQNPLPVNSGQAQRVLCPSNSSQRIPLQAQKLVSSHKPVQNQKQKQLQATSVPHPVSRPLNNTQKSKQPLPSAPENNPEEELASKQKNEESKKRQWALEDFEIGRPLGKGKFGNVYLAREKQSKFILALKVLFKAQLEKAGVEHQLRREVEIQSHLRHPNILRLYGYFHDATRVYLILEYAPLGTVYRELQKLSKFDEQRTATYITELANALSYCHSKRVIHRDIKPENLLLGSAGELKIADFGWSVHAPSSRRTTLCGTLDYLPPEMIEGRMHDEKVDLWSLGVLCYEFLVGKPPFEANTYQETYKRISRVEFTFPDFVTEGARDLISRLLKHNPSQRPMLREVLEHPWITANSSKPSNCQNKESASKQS
Serine/threonine-protein kinase Aurora, sequence (Q96GD4 whole entry, looked up, the tested form may be a part): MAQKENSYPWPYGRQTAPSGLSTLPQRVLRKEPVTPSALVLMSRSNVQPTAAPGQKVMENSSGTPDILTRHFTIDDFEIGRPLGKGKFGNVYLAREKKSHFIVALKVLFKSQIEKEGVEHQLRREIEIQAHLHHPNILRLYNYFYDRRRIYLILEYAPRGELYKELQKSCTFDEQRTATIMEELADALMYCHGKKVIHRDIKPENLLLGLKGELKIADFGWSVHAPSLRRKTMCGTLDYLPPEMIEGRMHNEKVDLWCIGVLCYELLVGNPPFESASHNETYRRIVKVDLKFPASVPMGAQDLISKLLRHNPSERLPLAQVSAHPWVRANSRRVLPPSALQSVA
Serine/threonine-protein kinase Aurora, sequence (Q9UQB9 whole entry, looked up, the tested form may be a part): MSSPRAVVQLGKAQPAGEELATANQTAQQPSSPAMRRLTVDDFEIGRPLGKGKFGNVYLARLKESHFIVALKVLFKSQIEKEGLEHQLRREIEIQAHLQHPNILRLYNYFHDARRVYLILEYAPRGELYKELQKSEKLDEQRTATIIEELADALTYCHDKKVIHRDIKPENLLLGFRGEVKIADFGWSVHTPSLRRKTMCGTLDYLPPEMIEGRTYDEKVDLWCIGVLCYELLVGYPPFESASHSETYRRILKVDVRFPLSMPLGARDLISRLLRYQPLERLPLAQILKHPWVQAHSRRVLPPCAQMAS
Ephrin type-B receptor 4 (Homo sapiens), sequence (P54760 whole entry): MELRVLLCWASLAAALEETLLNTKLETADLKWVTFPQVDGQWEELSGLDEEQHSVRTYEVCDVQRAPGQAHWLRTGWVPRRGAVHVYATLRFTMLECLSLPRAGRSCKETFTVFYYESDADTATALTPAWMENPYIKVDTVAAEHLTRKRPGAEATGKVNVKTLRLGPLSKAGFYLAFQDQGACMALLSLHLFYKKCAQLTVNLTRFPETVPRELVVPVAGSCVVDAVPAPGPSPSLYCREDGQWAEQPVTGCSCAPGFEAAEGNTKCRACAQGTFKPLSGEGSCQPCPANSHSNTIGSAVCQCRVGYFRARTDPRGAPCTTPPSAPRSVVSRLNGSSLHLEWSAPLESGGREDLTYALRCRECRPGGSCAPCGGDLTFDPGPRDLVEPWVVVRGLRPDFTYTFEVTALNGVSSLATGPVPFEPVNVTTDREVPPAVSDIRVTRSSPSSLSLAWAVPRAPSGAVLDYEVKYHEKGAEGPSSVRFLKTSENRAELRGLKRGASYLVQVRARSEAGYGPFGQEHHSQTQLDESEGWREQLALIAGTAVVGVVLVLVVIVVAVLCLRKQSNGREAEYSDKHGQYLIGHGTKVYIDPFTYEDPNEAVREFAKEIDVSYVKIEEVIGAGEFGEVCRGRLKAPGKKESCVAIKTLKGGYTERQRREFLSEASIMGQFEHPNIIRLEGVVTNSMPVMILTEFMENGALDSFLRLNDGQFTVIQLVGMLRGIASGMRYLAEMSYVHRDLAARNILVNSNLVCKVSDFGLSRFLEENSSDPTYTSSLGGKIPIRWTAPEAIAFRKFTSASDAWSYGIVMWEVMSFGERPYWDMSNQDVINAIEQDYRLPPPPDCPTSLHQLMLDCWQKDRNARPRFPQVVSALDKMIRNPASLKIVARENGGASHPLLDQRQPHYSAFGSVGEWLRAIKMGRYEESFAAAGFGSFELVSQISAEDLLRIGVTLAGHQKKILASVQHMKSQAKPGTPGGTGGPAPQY

CCOc1cc(N2CCC(O)CC2)ccc1Nc1ncc2c(n1)N(C)c1ccccc1C(=O)N2C
inhibition [1]: -5.4%
inhibition [2]: -3.4%
Activity [3]: 126 mg/dL
inhibition [4]: 34.5%
Activity [5]: Active
inhibition [6]: 6.2%
IC50 [7]: > 50 µM
IC50 [8]: > 50 µM
IC50 [9]: > 50 µM
inhibition [10]: -5.8%
inhibition [11]: 10.2%
inhibition [12]: Active
inhibition [13]: -3.4%
inhibition [14]: -0.6%
